Measured values from ChEMBL document CHEMBL1155884, “Sinulodurins A and B, antiproliferative and anti-invasive diterpenes from the soft coral Sinularia dura” (J Nat Prod, 2008).
pIC50: −log10 of the molar value. Calls of active or inactive are those of the source. The rule behind the calls is not given here.

Experiments:
Escherichia coli = assay: Antimicrobial activity against Escherichia coli up to 50 ug/mL; assay type: functional, organism-based
Pseudomonas aeruginosa = assay: Antimicrobial activity against Pseudomonas aeruginosa up to 50 ug/mL; assay type: functional, organism-based
Vero = assay: Cytotoxicity against african green monkey Vero cells; assay type: cell-based; details: chlorocebus sabaeus
Cryptococcus neoformans = assay: Antimicrobial activity against Cryptococcus neoformans up to 50 ug/mL; assay type: functional, organism-based
Staphylococcus aureus = assay: Antimicrobial activity against methicillin-resistant Staphylococcus aureus up to 50 ug/mL; assay type: functional, organism-based
[1] = system: Mycobacterium intracellulare; assay: Antimicrobial activity against Mycobacterium intracellular up to 50 ug/mL; assay type: functional, organism-based
Candida albicans = assay: Antimicrobial activity against Candida albicans up to 50 ug/mL; assay type: functional, organism-based
Aspergillus fumigatus = assay: Antimicrobial activity against Aspergillus fumigatus up to 50 ug/mL; assay type: functional, organism-based
[2] = Antiproliferative activity against mouse +SA cells assessed as cell viability after 4 days by MTT assay; assay type: functional, cell-based; details: 96 h
Procedure, shortened: (§1)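 Highly malignant +SA mouse mammary epithelial cells kept in serum-free medium with 10 ng/mL EGF and 10 µg/mL insulin as mitogens. Seeded 5 × 10^4 cells/well, 6 wells/group, fed medium with compound at 0.01-1000 µM. Viable cell number determined by MTT colorimetric assay after 4 days in culture, compared against vehicle control.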

Homo sapiens [3] = species on record: Homo sapiens; assay: Antiinvasive activity against human PC-3M-CT+ cells at 200 uM after 48 hrs by spheroid disaggregation assay; assay type: functional, cell-based
Procedure, shortened: (§2)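 Spheroids formed from 5 × 10^4 cells/mL in serum-free RPMI 1640 rocked in low-attachment wells at 37 °C for 2 days (150-300 µm, ~4 × 10^4 cells each). Single spheroid placed on ECM-coated well in serum-free medium, t=0 set 1 h after plating. Photographed at t=0, cultured 48 h at 37 °C, fixed, Diff-Quik stained. Migration diameter measured by micrometer minus initial diameter; given as average percent increase in surface area.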

Homo sapiens [4] = species on record: Homo sapiens; assay: Antiinvasive activity against human PC-3M-CT+ cells at 50 uM after 48 hrs by spheroid disaggregation assay; assay type: functional, cell-based; procedure, shortened: as §2
+SA cell [5] = assay: Antiproliferative activity against mouse +SA cells assessed as cell viability at 20 uM after 4 days by MTT assay; assay type: functional, cell-based; procedure, shortened: as §1
Homo sapiens [6] = species on record: Homo sapiens; assay: Antiinvasive activity against human PC-3M-CT+ cells at 25 uM after 48 hrs by spheroid disaggregation assay; assay type: functional, cell-based; procedure, shortened: as §2
Homo sapiens [7] = species on record: Homo sapiens; assay: Antiinvasive activity against human PC-3M-CT+ cells at 100 uM after 48 hrs by spheroid disaggregation assay; assay type: functional, cell-based; procedure, shortened: as §2
+SA cell [8] = assay: Antiproliferative activity against mouse +SA cells assessed as cell viability at 30 uM after 4 days by MTT assay; assay type: functional, cell-based; procedure, shortened: as §1

Structure (SMILES) | Activity (Escherichia coli) | Activity (Pseudomonas aeruginosa) | Activity (Vero) | Activity (Cryptococcus neoformans) | Activity (Staphylococcus aureus) | Activity [1] | Activity (Candida albicans) | Activity (Aspergillus fumigatus) | pIC50 [2] | Activity (Homo sapiens [3]) | Activity (Homo sapiens [4]) | Activity (+SA cell [5]) | Activity (Homo sapiens [6]) | Activity (Homo sapiens [7]) | Activity (+SA cell [8])
C=C1C=C2[C@@H](C[C@@H]1O)[C@@H](C)CC[C@@H]2[C@@H](C)CCC=C(C)C | inactive | inactive | Not Active | inactive | inactive | inactive | inactive | inactive | – | – | – | – | – | – | –
CC(C)=CCC/C(C)=C/CC/C(C)=C/CC[C@]1(C)CCc2cc(O)cc(C)c2O1 [DELTA-TOCOTRIENOL] | – | – | – | – | – | – | – | – | 5.15 | – | – | – | – | – | –
C=C1C=C2[C@H](CC1)[C@@H](C)CC[C@@H]2[C@@H](C)CCC=C(C)C | inactive | inactive | Not Active | inactive | inactive | inactive | inactive | inactive | – | – | – | – | – | – | –
C=C1C=C2[C@@H](CC1)[C@H](C)CC[C@H]2[C@H](C)C(OC(C)=O)C(=O)C=C(C)C (stereo partly drawn) [SINULODURIN B] | inactive | inactive | Not Active | inactive | inactive | inactive | inactive | inactive | – | Active | Active | Active | Active | Active | –
C=C1C=C2[C@@H](CC1)[C@H](C)[C@H](OC(C)=O)C[C@H]2[C@H](C)C(OC(C)=O)C(=O)C=C(C)C (stereo partly drawn) [SINULODURIN A] | inactive | inactive | Not Active | inactive | inactive | inactive | inactive | inactive | – | Active | Active | – | Active | Active | Active
